NPY-Y2 PAM-ag = human NPY-Y2 potentiation or agonism, primary screen | activation, % at 3.6 µM | actives 0.45% (n = 220,000) | cells expressing NPY-Y2, potentiator/agonist read-out | P49146 | AID 1359; in the data active means activation above about 27%;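 further: cells stimulated with NPY near EC25 plus isoproterenol at EC100; 0% = vehicle plus submaximal agonist and 100% = vehicle plus saturating agonist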
Target sequence (P49146 whole entry, looked up): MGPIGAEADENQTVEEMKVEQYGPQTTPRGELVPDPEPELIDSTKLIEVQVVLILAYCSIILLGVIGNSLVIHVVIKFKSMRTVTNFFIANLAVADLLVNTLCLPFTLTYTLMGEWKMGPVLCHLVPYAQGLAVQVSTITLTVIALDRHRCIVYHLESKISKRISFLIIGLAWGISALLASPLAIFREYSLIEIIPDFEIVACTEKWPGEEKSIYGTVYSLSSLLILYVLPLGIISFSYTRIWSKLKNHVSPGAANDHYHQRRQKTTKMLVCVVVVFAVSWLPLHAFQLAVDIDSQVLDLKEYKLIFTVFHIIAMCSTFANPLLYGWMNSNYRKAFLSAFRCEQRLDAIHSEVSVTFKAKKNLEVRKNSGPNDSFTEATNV
NPY Y1 blocker = NPY-Y1 (human) receptor antagonism | P25929 | actives 1% (n = 200,000) | inhibition, % at 3.6 µM | AID 1040 | HEK293-CNG Y1 cells, membrane potential fluorescence; NPY at EC95, then isoproterenol;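 active means inhibition above the campaign mean inhibition of all tested compounds plus 3 SD, cut at about 20% in these data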;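 further: 0% = DMSO wells given NPY plus isoproterenol and 100% = isoproterenol alone without NPY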
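Material: HEK293 Y1/CNG channel cell line | Also added: NPY (25 nM), isoproterenol (1 µM), Ro 20-1724 (25 µM) | Compound: One concentration, 3.6 µM, in 0.4% DMSO | Schedule: 3 h dye uptake, 1 h room-temperature compound, 45 min post-isoproterenol | Signal: Membrane-potential fluorescent dye readout | Read-out: % inhibition of NPY effect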
RAM network inh = inhibitors of the yeast RAM network; S. cerevisiae dse1pr::URA3 reporter, 5-FOA growth OD615, 2 d; analog-sensitive cbk1-as2 kinase mutant strain; inhibition, % at 50 µM; actives 1.8% (n = 190,000);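 active means inhibition above a set limit, 3 SD over mean compound inhibition, cut at about 8.4% in these data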;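 further: 0% = DMSO-only wells with no growth and 100% = 10 µM 1-NA-PP1 full growth; inhibition rescues growth on 5-FOA so higher OD means more RAM inhibition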
NPY-Y2 antag = NPY-Y2 (human) receptor antagonism | P49146 | NPY-Y2 expressing cells, antagonist mode | inhibition, % at 2.7 µM | actives 0.99% (n = 140,000); in the data active means inhibition above about 17%;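 further: 0% = vehicle with agonist challenge and 100% = reference antagonist with challenge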
NPY1 pot ag = human NPY-Y1 potentiation or agonism, primary screen; P25929; NPY-Y1 expressing cells, potentiator/agonist activation; actives 0.37% (n = 220,000); activation, % at 3.6 µM; in the data active means activation above about 33%, passing the limit was not always enough;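 further: cells stimulated with NPY at EC10 then isoproterenol at EC100; 0% = low agonist plus stimulus and 100% = saturating agonist plus stimulus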
Insulin prom inh = TRM-6 insulin promoter activity inhibition; inhibition, % at 2 µM; TRM-6 cells, insulin promoter-eGFP reporter, imaging; reporter expression induced with tamoxifen; AID 1273; actives 0.9% (n = 130,000);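 active means inhibition above the mean plus 3 SD, with well images judged a real hit on visual review, cut at about 60% in these data, passing the limit was not always enough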
* = called active by the depositor; / = no result given. Compounds with a hit are over-represented: about 3.8% of the library has one in this group of screens.

SMILES | NPY-Y2 PAM-ag | NPY Y1 blocker | RAM network inh | NPY-Y2 antag | NPY1 pot ag | Insulin prom inh
COc1ccc(C(O)c2coc3ccc(O)c(CN(C)C)c23)cc1 (centres undefined) | 100* | -21 | 3 | 3 | 107* | -21
CC(C)=CCN1CCN(Cc2cn[nH]c2C2CCCCC2)CC1CCO (centres undefined) | -6 | 1 | -1 | / | -14 | /
CCOc1ccc(CN2CCN(Cc3cn(CC)nc3C)CC2CCO)cc1 (centres undefined) | -12 | -1 | 0 | / | -18 | /
CC(=O)N1CCc2cc(Br)cc(S(=O)(=O)CCC(=O)N3CCN(c4ccccn4)CC3)c21 | 3 | 2 | 1 | / | 1 | -53
COc1cc(OC)cc(C(=O)NC(=S)Nc2ccc3c4c(cccc24)CC3)c1 | -7 | 1 | 4 | 0 | -10 | -41
CCOc1ccc(S(=O)(=O)N(C)c2ccc(OCC(=O)NCc3cccnc3)cc2)cc1 | -8 | 1 | -1 | / | 3 | /
O=C(Cc1ccc(Cl)cc1)Nc1ccc2c(c1)C(=O)NC2=O | 10 | -1 | 1 | / | 11 | /
CCn1c(SCC(=O)N2CCN(c3cccc(Cl)c3)CC2)nc2ccccc2c1=O | -9 | 24* | 3 | 24* | -35 | 3
Cc1ccc2c(c1)sc[n+]2Cc1ccccc1 | 0 | 0 | 7 | 4 | 9 | 61
COc1ccc(N(C)S(=O)(=O)c2cccc(C(=O)Nc3cc(OC)ccc3OC)c2)cc1 | -1 | 6 | 3 | / | -12 | 30
CCC(C)[C@H](NC(=O)Nc1cccc(OC)c1)C(=O)OC (some centres undefined) | -2 | -2 | -1 | 3 | 2 | -11
CC(C)(C)NCC(O)COc1c(F)cc(Br)cc1F (centres undefined) | 66* | -7 | 1 | 0 | 51* | -26
Cc1onc(-c2ccccc2Cl)c1C(=O)Nc1cccc(-c2nc3ncccn3c2C)c1 | 14 | 4 | -1 | -1 | -22 | 82*
O=S(=O)(Nc1ccc(Cl)c(C(F)(F)F)c1)c1cnc[nH]1 | 4 | 2 | 1 | 1 | 12 | /
Cc1ccccc1NC(=S)NC1CC2CCC(C1)N2Cc1ccco1 (centres undefined) | -9 | 4 | 2 | 0 | 6 | /
COc1c(C)cc(C(=O)C2CCCN(C(=O)c3snnc3C)C2)cc1C (centres undefined) | 1 | 3 | 1 | / | -15 | /
C=CCn1c(SCC(=O)Nc2sc(C)c(C)c2C(=O)OCC)nnc1-c1sc(N)nc1C | 6 | 0 | 11* | 2 | -4 | -26
CCOC(=O)c1c(C)n(OCc2ccccc2)c2ccc3nonc3c12 | 4 | 14 | 10* | 10 | -11 | /
CCC(C)n1cnc2c(c1=O)c1nc3ccccc3nc1n2Cc1ccc2c(c1)OCO2 (centres undefined) | 2 | 7 | 10* | 5 | -13 | 3
Fc1cccc(Cc2noc(CN3CCCN(C4Cc5ccccc5C4)CC3)n2)c1 | -7 | 22* | -1 | / | -1 | -7
S=c1[nH]nc(-c2cc(-c3ccsc3)n[nH]2)n1-c1cccc2ccccc12 | 0 | 10 | 0 | / | 8 | 0
O=C1CC(c2ccc(F)cc2)CC2=C1C(c1ccc([N+](=O)[O-])o1)Nc1ccccc1N2 (centres undefined) | -3 | / | / | / | 10 | /
CC(CCc1ccccc1)NC(=O)c1nnc(Cc2ccc(Cl)cc2)o1 (centres undefined) | -10 | 7 | 8.7* | 1 | 15 | /
Cc1nn2c(Nc3ccccc3)c3c(nc2c1-c1ccccc1)CCC3 | -5 | 3 | 6 | -2 | -11 | 91*
Cc1ccc(Oc2cc(NC(=O)CCCn3nc([N+](=O)[O-])c(Cl)c3C)cc([N+](=O)[O-])c2)cc1 | 0 | 0 | 3 | 4 | 9 | 40
Nc1cc(=O)[nH]n1C1CCCCC1 | 8 | -1 | 0 | / | 15 | /
CCOC(=O)C1CCCN(c2oc(-c3ccc(OC)cc3)nc2C#N)C1 (centres undefined) | -28 | 8 | 8.8* | / | -33 | 44
CCN(C=NC1=NN(c2cccc(C(F)(F)F)c2)CC1)CC | -4 | 12 | 0 | 1 | -19 | 62*
CCOC(=O)c1ccc(CN(Cc2ccc(C)cc2)S(=O)(=O)c2cccc([N+](=O)[O-])c2)cc1 | 10 | 0 | 10* | 2 | -15 | -14

Screening results deposited in PubChem by several laboratories.
